Experiment [1] is described as follows: Dissociation constant for a single binding site. An outline of the steps:
(§1)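 Bovine serum albumin (10 mg/mL) was pre-equilibrated with ~5 mCi tritiated water in 1 M GdnCl, 0.1 M NaH2PO4 pH 8.5 for ≥18 h at room temperature. Exchange-out ran with compound present. Aliquots were taken at timed intervals over ≥6 h, precipitated in ice-cold 10% TCA, filtered, and counted by scintillation. PFR came from the last 3–5 shared hydrogens. KD was derived from PFr = 1 + ([compound]/KD)^n.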

Experiment [2] can be described thus: Effective concentration for tadpole immobility (less potent). The format is functional, frog. The method, boiled down: (§2)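 Tadpoles were exposed to compound in pond water and scored for loss of righting reflex over 5 min. They were then moved to fresh pond water and watched for recovery, intermittently for 3 h. EC50 values are estimates within 2-fold.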
For experiment [3], the target named is Albumin (Homo sapiens, UniProt P02768). The experiment is described as follows: Inhibitory concentration bound to tryptophan containing region of Serum albumin in fluorescence quenching. The method, boiled down:
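Increasing compound concentrations were added from stock buffer solutions to ~2 µM human serum albumin, which has a single Trp-214. The cuvette was kept air-free. Excitation was 295 nm with emission scanning at room temperature. Fluorescence maxima were corrected for inner-filter effects, and EC50 and Hill slope were derived.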

Experiment [4] in a line: (§3) Effective concentration to potentiate GABA responses. Format: functional. The method, boiled down: (§4)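 Stage V–VI Xenopus oocytes were defolliculated with collagenase and injected with 1–2 ng of each subunit cRNA in a 1:1 ratio. They were kept in ND96 with 50 µg/mL gentamicin at 18 °C for 3–5 days. Voltage-clamp recording was done under continuous ND96 superfusion (pH 7.5).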

Experiment [5] in a line: Effective concentration for rapid onset of reversible immobility (tadpole) at about 0.1 mM. The format is functional, frog. The method, boiled down: as §2
A short description of experiment [6]: Dissociation constant for a single binding site at 5 mM concentration. An outline of the steps:
as §1

The nature of experiment [7]: as §3. Format: functional. The method, boiled down:
as §4
The source holds these as a separate data set.

Experiment [8] is described as follows: Effective concentration for tadpole immobility after 5 min (slow recovery). The format is functional, frog. The note with it: Amphibia, read-out: ED50 (the source's name). An outline of the steps:
as §2

pEC50, pIC50, pKd: −log10 of the molar value.

Sequence of Albumin (P02768 whole entry): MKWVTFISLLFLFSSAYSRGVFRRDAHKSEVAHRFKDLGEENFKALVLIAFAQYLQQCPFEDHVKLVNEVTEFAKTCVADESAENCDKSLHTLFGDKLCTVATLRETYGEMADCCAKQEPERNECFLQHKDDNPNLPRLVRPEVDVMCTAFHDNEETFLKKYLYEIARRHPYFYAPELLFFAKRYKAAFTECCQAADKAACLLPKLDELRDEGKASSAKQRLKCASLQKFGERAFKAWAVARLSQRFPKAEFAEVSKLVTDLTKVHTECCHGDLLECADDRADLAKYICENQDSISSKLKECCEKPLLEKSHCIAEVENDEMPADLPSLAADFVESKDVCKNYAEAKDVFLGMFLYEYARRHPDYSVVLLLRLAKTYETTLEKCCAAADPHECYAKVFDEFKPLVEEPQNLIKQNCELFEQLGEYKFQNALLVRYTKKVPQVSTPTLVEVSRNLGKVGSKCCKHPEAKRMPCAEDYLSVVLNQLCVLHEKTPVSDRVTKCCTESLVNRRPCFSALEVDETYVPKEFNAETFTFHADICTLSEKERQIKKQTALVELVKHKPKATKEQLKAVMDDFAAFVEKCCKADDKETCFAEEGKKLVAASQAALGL

Turning to `FC(Cl)C(F)(F)C1(F)N=N1` (configuration not stated), the pKd (in general, the negative decadic logarithm of the Kd, by convention in mol/L) in experiment [1] was 2.32. This compound also gave a pEC50 in experiment [2] of 2.60. Further, the pIC50 (usually −log10 of the IC50, conventionally taken in molar units) in experiment [3] was 2.66.

In experiment [1], `FC(F)(F)C(Cl)Br` (configuration not stated) [HALOTHANE] had a pKd of 3.05. The pIC50 in experiment [3] is 2.54.

`FC(F)(C(Cl)Br)C1N=N1` (configuration not stated): the pKd in experiment [1] was 3.70. In addition, the pEC50 is 4.30 in experiment [4] and 4.00 in experiment [5]. This compound showed a pIC50 in experiment [3] of 3.10.

In experiment [1], `FC(F)(F)C1(Br)N=N1` gave a pKd of 2.25. The compound further had a pIC50 in experiment [3] of 3.40.

With `[N-]=[N+]=CC(F)(F)F`, in experiment [6], the pKd was 2.89. Besides, the pIC50 in experiment [3] was 2.92.

For `FC(Cl)C(F)(F)C1(Br)N=N1` (configuration not stated), the pKd in experiment [1] was 3.22. Besides, in experiment [7], the ED50 was determined as 80 µM. Further, the pEC50 in experiment [8] is 3.52. This compound also showed a pIC50 in experiment [3] of 3.15.

For the origin of these results see ChEMBL document CHEMBL1135935, “Halogenated diazirines as photolabel mimics of the inhaled haloalkane anesthetics” (J Med Chem, 2002).
